Data as given in ChEMBL document CHEMBL1165870, “Cytotoxicity of new alkylamino- and phenylamino-containing polyfluorinated derivatives of 1,4-naphthoquinone” (Eur J Med Chem, 2010).

Legend:
Salmonella typhimurium [1] = test: Suppression in H2O2-iduced mutagenesity in Salmonella Typhimurium TA102 assessed as 150 to 100 % suppression of revertant formation by Ames assay; settings: Salmonella enterica
Salmonella typhimurium [2] = test: Suppression in mutagenesity in Salmonella Typhimurium TA102 assessed as 100 to 50% suppression of revertant formation by Ames assay; settings: Salmonella enterica
[3] = Cytotoxicity against mouse PMF after 72 hrs by MTT assay
MCF7 = test: Cytotoxicity against human MCF7 cells after 72 hrs by MTT assay; format: functional, cell-based; settings: MCF7, 72 h
Salmonella typhimurium [4] = test: Suppression in H2O2-iduced mutagenesity in Salmonella Typhimurium TA102 assessed as 100 to 50 % suppression of revertant formation by Ames assay; settings: Salmonella enterica
RPMI-8226 = test: Cytotoxicity against human RPMI8226 cells after 72 hrs by MTT assay; format: functional, cell-based; settings: RPMI-8226, 72 h
[5] = Cytotoxicity against mouse LMTK cells after 72 hrs by MTT assay; format: cell-based; settings: L-M(TK-)
[6] = Growth inhibition of mouse PMF at 25 ug/ml after 72 hrs by MTT assay; settings: mouse PMF cells, read-out: GI
How it was run: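 PMF cells (about 2000 per well) seeded and held 24 h at 37 °C in IMDM or RPMI 1640 under 5% CO2, then exposed to compound.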

Salmonella typhimurium [7] = test: Suppression in mutagenesity in Salmonella Typhimurium TA102 assessed as 100 to 50% suppression of revertant formation at 50 ug/ml by Ames assay
[8] = Growth inhibition of mouse LMTK cells at 173 uM after 72 hrs by MTT assay; format: cell-based

Row | SMILES | IC50 (Salmonella typhimurium [1]) [µM] | IC50 (Salmonella typhimurium [2]) [µM] | IC50 [3] [µM] | IC50 (MCF7) [µM] | IC50 (Salmonella typhimurium [4]) [µM] | IC50 (RPMI-8226) [µM] | IC50 [5] [µM] | inhibition at 72 h, 25 ug/ml [6] [%] | Activity (Salmonella typhimurium [7]) [%] | growth inhibition (GI) [8]
1 | CCN(CC)C1=C(F)C(=O)c2c(F)c(F)c(F)c(F)c2C1=O | 0.86 | 18.5 | 28.2 | 4.1 | 2.7 | 6.9 | 62.7 | – | – | –
2 | CC1=C(Nc2ccccc2)C(=O)c2c(F)c(F)c(F)c(F)c2C1=O | 0.75 | > 149 | – | 13.4 | 21.8 | 22.4 | 104 | 45 | 24 | –
3 | CC1=C(SCCO)C(=O)c2c(F)c(F)c(F)c(F)c2C1=O | – | 0.81 | – | 173 | 0.44 | 14.8 | – | – | – | Not Active
4 | CCNC1=C(F)C(=O)c2c(F)c(F)c(F)c(F)c2C1=O | 0.094 | 0.69 | 30.9 | 8.6 | 1 | 2.4 | 11 | – | – | –
5 | CC(C)(C)NC1=C(F)C(=O)c2c(F)c(F)c(F)c(F)c2C1=O | 1.4 | 12.2 | 3.1 | 2.5 | 6.9 | 3.5 | 6.3 | – | – | –
6 | O=C1C(F)=C(Nc2ccccc2)C(=O)c2c(F)c(F)c(F)c(F)c21 | 0.089 | 0.59 | 7.4 | 2.4 | 0.15 | 2.4 | 11.8 | – | – | –
